Measurements taken from ChEMBL document CHEMBL1649278, “Characterization of a new metallo-beta-lactamase gene, bla(NDM-1), and a novel erythromycin esterase gene carried on a unique genetic structure in Klebsiella pneumoniae sequence type 14 from India” (2009).
Converted amounts (≈) assume the structure as drawn.

How the values were obtained:
[1] = system: Klebsiella pneumoniae; test: Antibacterial activity against Klebsiella pneumoniae 05-560 by Etest method; format: functional
[2] = system: Escherichia coli; test: Antibacterial activity against Escherichia coli TOP10 by Etest method; format: functional
[3] = system: Escherichia coli; test: Antibacterial activity against Escherichia coli TOP10 harboring beta-lactamase NDM-1 by Etest method; format: functional
Procedure, shortened: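 Fragments from BamHI, EcoRI or HindIII digests of K. pneumoniae 05-506 DNA were cloned into vector pK18 and electroporated into E. coli TOP10. Transformants were selected on LB agar with X-gal (30 μg/ml), ceftazidime (6 μg/ml) and kanamycin (25 μg/ml). Susceptibility read by Etest.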

[4] = system: Escherichia coli; test: Antibacterial activity against Escherichia coli J53 by Etest method; format: functional
[5] = system: Escherichia coli; test: Antibacterial activity against Escherichia coli J53 harboring beta-lactamase NDM-1 by Etest method; format: functional
Procedure, shortened: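 Transconjugant of E. coli J53 recipient, mated with donor on blood agar without selection for 18 h. Selected on MacConkey agar with sodium azide (100 μg/ml) plus ceftazidime (8 μg/ml). Transfer confirmed by indole test and PCR for the MBL gene. Susceptibility read by Etest.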

[6] = system: Escherichia coli; test: Antibacterial activity against Escherichia coli NF-NDM-1 by Etest method; format: functional
[7] = system: Klebsiella pneumoniae; test: Activity of Klebsiella pneumoniae 05-560 beta-lactamase IMP1 by spectrophotometry
[8] = system: Klebsiella pneumoniae; test: Ratio of Kcat to Km for Klebsiella pneumoniae 05-560 beta-lactamase IMP1
[9] = substrate: CC(=O)OCC1=C(C(=O)O)N2C(=O)[C@@H](NC(=O)Cc3cccs3)[C@H]2SC1; test: (§1) Activity of Klebsiella pneumoniae 05-560 beta-lactamase NDM-1 by spectrophotometry
Procedure, shortened: (§2)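 NDM-1 was expressed as a His-trx fusion. The cleared lysate (12,000 rpm, 30 min, 4°C) was bound to Ni-NTA agarose and eluted with 300 mM imidazole. The tag was cut off with TEV protease, and the protein was finished by GS320 gel filtration.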

[10] = substrate: CC(C)(O/N=C(\C(=O)N[C@@H]1C(=O)N2C(C(=O)[O-])=C(C[n+]3ccccc3)CS[C@H]12)c1csc(N)n1)C(=O)O; test: as §1; procedure, shortened: as §2
[11] = substrate: CC1(C)S[C@@H]2[C@H](NC(=O)Cc3ccccc3)C(=O)N2[C@H]1C(=O)O; test: as §1; procedure, shortened: as §2
[12] = substrate: CC1(C)S[C@@H]2[C@H](NC(=O)[C@H](N)c3ccccc3)C(=O)N2[C@H]1C(=O)O; test: as §1; procedure, shortened: as §2
[13] = substrate: CCN1CCN(C(=O)N[C@@H](C(=O)N[C@@H]2C(=O)N3[C@@H]2SC(C)(C)[C@@H]3C(=O)O)c2ccccc2)C(=O)C1=O; test: as §1; procedure, shortened: as §2
[14] = substrate: CO/N=C(\C(=O)N[C@@H]1C(=O)N2C(C(=O)O)=C(COC(C)=O)CS[C@H]12)c1csc(N)n1; test: as §1; procedure, shortened: as §2
[15] = substrate: CO/N=C(\C(=O)N[C@@H]1C(=O)N2C(C(=O)[O-])=C(C[N+]3(C)CCCC3)CS[C@H]12)c1csc(N)n1; test: as §1; procedure, shortened: as §2
[16] = substrate: CO[C@@]1(NC(=O)Cc2cccs2)C(=O)N2C(C(=O)O)=C(COC(N)=O)CS[C@@H]21; test: as §1; procedure, shortened: as §2
[17] = substrate: C[C@@H](O)[C@H]1C(=O)N2C(C(=O)O)=C(SCCNC=N)C[C@H]12; test: as §1; procedure, shortened: as §2
[18] = substrate: CC(=O)OCC1=C(C(=O)O)N2C(=O)[C@@H](NC(=O)Cc3cccs3)[C@H]2SC1; test: (§3) Ratio of Kcat to Km for Klebsiella pneumoniae 05-560 beta-lactamase NDM-1; procedure, shortened: as §2
[19] = substrate: CC(C)(O/N=C(\C(=O)N[C@@H]1C(=O)N2C(C(=O)[O-])=C(C[n+]3ccccc3)CS[C@H]12)c1csc(N)n1)C(=O)O; test: as §3; procedure, shortened: as §2
[20] = substrate: CC1(C)S[C@@H]2[C@H](NC(=O)Cc3ccccc3)C(=O)N2[C@H]1C(=O)O; test: as §3; procedure, shortened: as §2
[21] = substrate: CC1(C)S[C@@H]2[C@H](NC(=O)[C@H](N)c3ccccc3)C(=O)N2[C@H]1C(=O)O; test: as §3; procedure, shortened: as §2
[22] = substrate: CCN1CCN(C(=O)N[C@@H](C(=O)N[C@@H]2C(=O)N3[C@@H]2SC(C)(C)[C@@H]3C(=O)O)c2ccccc2)C(=O)C1=O; test: as §3; procedure, shortened: as §2
[23] = substrate: CO/N=C(\C(=O)N[C@@H]1C(=O)N2C(C(=O)O)=C(COC(C)=O)CS[C@H]12)c1csc(N)n1; test: as §3; procedure, shortened: as §2
[24] = substrate: CO/N=C(\C(=O)N[C@@H]1C(=O)N2C(C(=O)[O-])=C(C[N+]3(C)CCCC3)CS[C@H]12)c1csc(N)n1; test: as §3; procedure, shortened: as §2
[25] = substrate: CO[C@@]1(NC(=O)Cc2cccs2)C(=O)N2C(C(=O)O)=C(COC(N)=O)CS[C@@H]21; test: as §3; procedure, shortened: as §2
[26] = substrate: C[C@@H](O)[C@H]1C(=O)N2C(C(=O)O)=C(SCCNC=N)C[C@H]12; test: as §3; procedure, shortened: as §2

CO/N=C(\C(=O)N[C@@H]1C(=O)N2C(C(=O)O)=C(COC(N)=O)CS[C@H]12)c1ccco1 [CEFUROXIME]
MIC [1]: > 256 mg/L
MIC [2]: 8 mg/L (≈ 18.9 µM)
MIC [3]: > 256 mg/L
MIC [4]: 8 mg/L (≈ 18.9 µM)
MIC [5]: > 256 mg/L
MIC [6]: > 256 mg/L

C[C@@H](O)[C@H]1C(=O)N2C(C(=O)O)=C(S[C@@H]3CN[C@H](C(=O)N(C)C)C3)[C@H](C)[C@H]12 [MEROPENEM]
MIC [1]: > 256 mg/L
MIC [2]: 0.064 mg/L (≈ 0.167 µM)
MIC [3]: 12 mg/L (≈ 31.3 µM)
MIC [4]: 0.064 mg/L (≈ 0.167 µM)
MIC [5]: > 32 mg/L
MIC [6]: > 32 mg/L

C[C@@H](O)[C@H]1C(=O)N2C(C(=O)O)=C(S[C@@H]3CN[C@H](C(=O)Nc4cccc(C(=O)O)c4)C3)[C@H](C)[C@H]12
MIC [1]: > 256 mg/L
MIC [2]: 0.125 mg/L (≈ 0.263 µM)
MIC [3]: 24 mg/L (≈ 50.5 µM)
MIC [4]: 0.5 mg/L (≈ 1.05 µM)
MIC [5]: > 32 mg/L
MIC [6]: > 32 mg/L

CCN1CCN(C(=O)N[C@@H](C(=O)N[C@@H]2C(=O)N3[C@@H]2SC(C)(C)[C@@H]3C(=O)O)c2ccccc2)C(=O)C1=O [PIPERACILLIN]
MIC [1]: > 256 mg/L
MIC [2]: 0.5 mg/L (≈ 0.966 µM)
MIC [4]: 1 mg/L (≈ 1.93 µM)
MIC [5]: > 256 mg/L
MIC [6]: > 256 mg/L

CC1(C)S[C@@H]2[C@H](NC(=O)[C@H](N)c3ccccc3)C(=O)N2[C@H]1C(=O)O [AMPICILLIN]
MIC [1]: > 256 mg/L
MIC [2]: 12 mg/L (≈ 34.3 µM)
MIC [3]: > 256 mg/L
MIC [4]: 4 mg/L (≈ 11.4 µM)
MIC [5]: > 256 mg/L
MIC [6]: > 256 mg/L
Km [7]: 200 µM
kcat [7]: 950 s⁻¹
kcat/Km [8]: 4.8e+06 M⁻¹ s⁻¹

CO/N=C(\C(=O)N[C@@H]1C(=O)N2C(C(=O)O)=C(COC(C)=O)CS[C@H]12)c1csc(N)n1 [CEFOTAXIME]
MIC [1]: > 256 mg/L
MIC [2]: 0.125 mg/L (≈ 0.274 µM)
MIC [3]: > 256 mg/L
MIC [4]: 0.064 mg/L (≈ 0.141 µM)
MIC [5]: > 256 mg/L
MIC [6]: > 256 mg/L
Km [7]: 4 µM
kcat [7]: 1.3 s⁻¹
kcat/Km [8]: 350000 M⁻¹ s⁻¹

C[C@H]1[C@H](NC(=O)/C(=N\OC(C)(C)C(=O)O)c2csc(N)n2)C(=O)N1S(=O)(=O)O [AZTREONAM]
MIC [1]: > 256 mg/L
MIC [3]: 0.25 mg/L (≈ 0.574 µM)
MIC [5]: 24 mg/L (≈ 55.1 µM)
MIC [6]: 24 mg/L (≈ 55.1 µM)
Km [7]: > 1000 µM
kcat [7]: > 0.01 s⁻¹
kcat/Km [8]: < 100 M⁻¹ s⁻¹

CC(=O)OCC1=C(C(=O)O)N2C(=O)[C@@H](NC(=O)Cc3cccs3)[C@H]2SC1 [CEPHALOTHIN]
MIC [1]: > 256 mg/L
MIC [2]: 8 mg/L (≈ 20.2 µM)
MIC [3]: > 256 mg/L
MIC [4]: 4 mg/L (≈ 10.1 µM)
MIC [5]: > 256 mg/L
MIC [6]: > 256 mg/L
Km [7]: 21 µM
kcat [7]: 48 s⁻¹
kcat/Km [8]: 2.4e+06 M⁻¹ s⁻¹

B1: Metallo-beta-lactamase type 2 (Klebsiella pneumoniae), C7C422 (protein)
chain: MELPNIMHPVAKLSTALAAALMLSGCMPGEIRPTIGQQMETGDQRFGDLVFRQLAPNVWQHTSYLDMPGFGAVASNGLIVRDGGRVLVVDTAWTDDQTAQILNWIKQEINLPVALAVVTHAHQDKMGGMDALHAAGIATYANALSNQLAPQEGMVAAQHSLTFAANGWVEPATAPNFGPLKVFYPGPGHTSDNITVGIDGTDIAFGGCLIKDSKAKSLGNLGDADTEHYAASARAFGAAFPKASMIVMSHSAPDSRAAITHTARMADKLR
Km [9]: 10 µM
kcat [9]: 4 s⁻¹
Km [10]: 181 µM
kcat [10]: 5 s⁻¹
Km [11]: 16 µM
kcat [11]: 11 s⁻¹
Km [12]: 22 µM
kcat [12]: 15 s⁻¹
kcat [13]: 14 s⁻¹
Km [14]: 10 µM
kcat [14]: 6 s⁻¹
Km [15]: 77 µM
kcat [15]: 13 s⁻¹
kcat [16]: 1 s⁻¹
Km [17]: 94 µM
kcat [17]: 20 s⁻¹
kcat/Km [18]: 400000 M⁻¹ s⁻¹
kcat/Km [19]: 30000 M⁻¹ s⁻¹
kcat/Km [20]: 680000 M⁻¹ s⁻¹
kcat/Km [21]: 660000 M⁻¹ s⁻¹
kcat/Km [22]: 1.17e+06 M⁻¹ s⁻¹
kcat/Km [23]: 580000 M⁻¹ s⁻¹
kcat/Km [24]: 170000 M⁻¹ s⁻¹
kcat/Km [25]: 20000 M⁻¹ s⁻¹
kcat/Km [26]: 210000 M⁻¹ s⁻¹
